How the values were obtained:
Format in all cases: functional
Mus musculus [1] = experiment: Antipapilloma activity was measured in mice as percentage effect by ip administration at the dose of 20 mg/kg/day.; conditions: route intraperitoneal
Mus musculus [2] = experiment: Antipapilloma activity was measured in mice as percentage effect by ip administration at the dose of 5 mg/kg/day.; conditions: route intraperitoneal
Mus musculus [3] = species on record: Mus musculus; experiment: Hypervitaminosis A dose, a measure of toxicity, in mice was determined
Procedure, shortened: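 Mice received retinoid suspended in water with 0.1% carboxymethylcellulose and 0.01% Triton X-100. Dosing was ip daily Mon–Fri in week 1 and Mon–Thu in week 2. Symptoms were scored one day after the last injection: weight loss, skin redness/scaling, hair loss, nose/mouth mucosal changes, bone fractures. The value is the lowest daily dose at which 2 of 3 mice show one or more symptoms.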

Mus musculus [4] = experiment: Antipapilloma activity was measured in mice as percentage effect by ip administration at the dose of 10 mg/kg/day.; conditions: route intraperitoneal
Mus musculus [5] = experiment: Antipapilloma activity was measured in mice as percentage effect by ip administration at the dose of 40 mg/kg/day.; conditions: route intraperitoneal
Mus musculus [6] = experiment: Antipapilloma activity was measured in mice as percentage effect by ip administration at the dose of 80 mg/kg/day.; conditions: route intraperitoneal

Q: With COC(=O)/C=C(C)/C=C/C(F)=C(C)/C=C/c1c(C)cc(OC)c(C)c1C as the compound, how does the Effect (Mus musculus [1]) read?
A: -60%

Q: What about the Effect (Mus musculus [2]) of the same compound?
A: -28%

Q: What about the Dose (Mus musculus [3]) of the same compound?
A: 50 mg/kg

Q: What about the Effect (Mus musculus [4]) of the same compound?
A: -35%

Q: And the Effect (Mus musculus [5])?
A: -79%

Q: For COC(=O)/C=C(C)/C=C/C(F)=C(C)/C=C/c1c(Cl)cc(OC)c(C)c1C, which Dose (Mus musculus [3]) is on record?
A: 200 mg/kg

Q: What about the Effect (Mus musculus [5]) of the same compound?
A: -41%

Q: Which results are given for COC(=O)/C=C(C)/C=C/C(F)=C(C)/C=C/c1c(Cl)cc(OC)c(C)c1Cl?
A: Effect (Mus musculus [6]): -64%; Dose (Mus musculus [3]): 200 mg/kg

Q: For COC(=O)/C=C(C)/C=C/C(F)=C(C)/C=C/c1c(Cl)cc(OC)c(Cl)c1Cl, which Effect (Mus musculus [6]) is on record?
A: -58%

Q: What about the Dose (Mus musculus [3]) of the same compound?
A: >200 mg/kg

Q: For COC(=O)/C=C(C)/C=C/C(F)=C(C)/C=C/c1c(C)cc(OC)c(C)c1Cl, which Effect (Mus musculus [1]) is on record?
A: -56%

Q: What about the Dose (Mus musculus [3]) of the same compound?
A: 50 mg/kg

Q: What does the source list for COC(=O)/C=C(C)/C=C/C(F)=C(C)/C=C/c1c(C)cc(C)c(Cl)c1C?
A: Effect (Mus musculus [6]): -48%; Dose (Mus musculus [3]): 200 mg/kg
